In ChEMBL document CHEMBL1126568, “Nucleosides and nucleotides. 122. 2'-C-cyano-2'-deoxy-1-beta-D-arabinofuranosylcytosine and its derivatives. A new class of nucleoside with a broad antitumor spectrum” (J Med Chem, 1993):

What was measured:
OST = assay: Tested in vitro against OST human osteosarcoma; format: functional, cell-based
Method in brief: (§1)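 MTT growth assay: 2 × 10³ cells/well exposed to compound or left untreated for 72 h. MTT then added for 4 h more; formazan dissolved in DMSO and OD read at 540 nm. % inhibition = [1 − OD sample/OD control] × 100. IC₅₀ (μM) is the concentration giving 50% growth inhibition. Single-concentration inhibition measured at 100 μg/mL.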

COLO 320 = assay: Tested in vitro against colo-320 human colon adenocarcinoma; format: functional, cell-based; settings: COLO 320, Colon; method in brief: as §1
QG-95 = assay: Tested in vitro against QG-95 human squamous cell carcinoma; format: functional, cell-based; method in brief: as §1
L1210 [1] = assay: Tested in vitro inhibitory activity against murine leukemia L1210; format: functional, cell-based; settings: Mus musculus; method in brief: as §1
[2] = system: KATO III stomach cancer cell line; assay: Tested in vitro against KATO-III human stomach adenocarcinoma; format: functional, cell-based; method in brief: as §1
ST-KM-1 = assay: Tested in vitro against ST-KM human stomach adenocarcinoma; format: functional, cell-based; settings: ST-KM-1, Stomach; method in brief: as §1
KKLS = assay: Tested in vitro against KKLS human stomach adenocarcinoma; format: functional, cell-based; method in brief: as §1
[3] = Tested in vitro inhibitory activity against human oral epidermoid carcinoma KB cells; format: functional, cell-based; method in brief: as §1
SW48 = assay: Tested in vitro against SW-48 human colon adenocarcinoma; format: functional, cell-based; method in brief: as §1
A-375 = assay: Tested in vitro against A-375 cell line human melanoma; format: functional, cell-based; method in brief: as §1
HT-1080 = assay: Tested in vitro against HT1080 cell line human fibrosarcoma; format: functional, cell-based; method in brief: as §1
PC-9 = assay: Tested in vitro against PC-9 human lung adenocarcinoma; format: functional, cell-based; method in brief: as §1
HOS-TE85 = assay: Tested in vitro against MNNG/HOS cell line human osteosarcoma; format: functional, cell-based; method in brief: as §1
PC-13 = assay: Tested in vitro against PC-13 human lung large cell carcinoma; format: functional, cell-based; method in brief: as §1
MCF7 = assay: Tested in vitro against MCF-7 human breast adenocarcinoma; format: functional, cell-based; method in brief: as §1
PC-8 = assay: Tested in vitro against PC-8 human lung adenocarcinoma; format: functional, cell-based; method in brief: as §1
MKN-45 = assay: Tested in vitro against MKN-45 human stomach adenocarcinoma; format: functional, cell-based; settings: MKN-45, Stomach; method in brief: as §1
[4] = Percent inhibition against human oral epidermoid carcinoma KB cells at 100 ug/mL; format: functional; method in brief: as §1
L1210 [5] = assay: Percent inhibition against murine leukemia L1210 at 100 ug/mL; format: functional; settings: Mus musculus; method in brief: as §1

SMILES	IC50 (OST) [µM]	IC50 (COLO 320) [µM]	IC50 (QG-95) [µM]	IC50 (L1210 [1]) [µM]	IC50 [2] [µM]	IC50 (ST-KM-1) [µM]	IC50 (KKLS) [µM]	IC50 [3] [µM]	IC50 (SW48) [µM]	IC50 (A-375) [µM]	IC50 (HT-1080) [µM]	IC50 (PC-9) [µM]	IC50 (HOS-TE85) [µM]	IC50 (PC-13) [µM]	IC50 (MCF7) [µM]	IC50 (PC-8) [µM]	IC50 (MKN-45) [µM]	inhibition at 100 µg/mL [4] [%]	inhibition at 100 µg/mL (L1210 [5]) [%]
Cc1cn([C@@H]2O[C@H](CO)C=C2C#N)c(=O)[nH]c1=O				12.4				30.4											
Cc1cn([C@@H]2O[C@H](CO)C(O)[C@@H]2C#N)c(=O)[nH]c1=O (stereo partly drawn)																		-6	6.7
N#C[C@H]1C(O)[C@@H](CO)O[C@H]1n1ccc(=O)[nH]c1=O (stereo partly drawn)																		8.4	10.2

Second part, led by results:

IC50 (OST) [µM]	IC50 (COLO 320) [µM]	IC50 (QG-95) [µM]	IC50 (L1210 [1]) [µM]	IC50 [2] [µM]	IC50 (ST-KM-1) [µM]	IC50 (KKLS) [µM]	IC50 [3] [µM]	IC50 (SW48) [µM]	IC50 (A-375) [µM]	IC50 (HT-1080) [µM]	IC50 (PC-9) [µM]	IC50 (HOS-TE85) [µM]	IC50 (PC-13) [µM]	IC50 (MCF7) [µM]	IC50 (PC-8) [µM]	IC50 (MKN-45) [µM]	SMILES	inhibition at 100 µg/mL [4] [%]	inhibition at 100 µg/mL (L1210 [5]) [%]
> 360	> 360	> 360	5.8	> 360	> 360	> 360	163	> 360	308	> 360	> 360	> 360	> 360	> 360	> 360	> 360	N#C[C@H]1[C@H](O)[C@@H](CO)O[C@H]1n1cnc2c(N)ncnc21		
235	150	427	261	31.6	350	> 430		273	145	248	> 430	205	363	299	> 430	376	N#CC1=C[C@@H](CO)O[C@H]1n1ccc(N)nc1=O	46.8	
			68.8				97.8										CC(=O)Nc1ccn([C@@H]2O[C@H](CO)C=C2C#N)c(=O)n1		
> 410	0.04	> 410	0.05	> 410	> 410	> 410	2.3	> 410	> 410				> 410	0.62	1.1	57.6	Nc1ccn([C@@H]2O[C@H](CO)[C@@H](O)[C@@H]2O)c(=O)n1 [CYTARABINE]		
			25.3				230										CC(=O)Nc1ccn([C@@H]2O[C@H](CO)[C@@H](O)[C@@H]2C#N)c(=O)n1		
